SIAE inh – inhibitors of human sialic acid acetylesterase SIAE; AID 1053197; inhibition, % at 9.66 µM; SIAE FP-Rh probe binding, fluorescence polarization; hit rate 0.69% among 370,000;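 active = inhibition above a cutoff: mean of compounds within the control limits plus 3 SD of those, cut at about 17% in these data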
TCR-CD3 inh – inhibitors of human TCR-CD3 interaction; TAMRA-labeled TCR probe fluorescence, biochemical; inhibition, % at 9.4 µM; hit rate 0.37% among 360,000; in the data active = inhibition above about 19%;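 note: recombinant mutant TCR 2C K166C tagged with TAMRA read by polarization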
PRMT1 inh – inhibitors of human PRMT1; recombinant PRMT1, activity-based probe fluorescence polarization; inhibition, % at 2.79 µM; hit rate 1.3% among 370,000; Q99873;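 active = inhibition above about 21% made by adding two undisclosed values, limit read from the data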
ABHD4 inh – inhibits mouse alpha/beta hydrolase domain 4; Q8VD66; purified mABHD4, FP-Rh probe fluorescence polarization; inhibition, % at 8.92 µM; hit rate 0.54% among 370,000;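 active = inhibition exceeding the mean over every tested compound plus 3 SD, cut at about 30% in these data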
Target sequence (Q8VD66 whole entry, looked up, the tested form may be a part): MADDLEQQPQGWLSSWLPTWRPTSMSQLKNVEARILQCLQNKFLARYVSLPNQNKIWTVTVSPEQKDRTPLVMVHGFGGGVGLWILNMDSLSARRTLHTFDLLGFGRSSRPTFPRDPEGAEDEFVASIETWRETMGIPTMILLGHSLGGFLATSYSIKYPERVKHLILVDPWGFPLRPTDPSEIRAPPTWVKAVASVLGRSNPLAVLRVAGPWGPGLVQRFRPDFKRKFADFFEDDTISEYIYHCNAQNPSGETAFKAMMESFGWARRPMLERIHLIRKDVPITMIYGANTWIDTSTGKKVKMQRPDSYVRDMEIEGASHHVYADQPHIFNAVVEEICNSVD
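Test system: mABHD4 protein; Read-out basis: % inhibition; Incubation: 45 min + 60 min at 25 °C; Repeats: single replicate; Technique: fluorescence polarization with parallel and perpendicular emission, 525/598 nm; Compound: 8.92 µM, single dose; Benchmarks: full inhibition S159A mutant plus DMSO, zero as sample-well median.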
HTRA1 inh – blocks human HTRA1 serine peptidase | inhibition, % at 5.96 µM | AID 504803 | Q92743 | recombinant HTRA1, FP-rhodamine activity-based probe, fluorescence polarization | hit rate 0.5% among 340,000; in the data active = inhibition above about 36%
PRMT1 confirm – PRMT1 (human) inhibition, FP confirmation. shares compounds with PRMT1 inh. recombinant His-PRMT1, activity-based probe fluorescence polarization. inhibition, % at 2.79 µM. hit rate 42% among 3,300;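 active = mean inhibition across replicates above the hit cutoff derived for the earlier primary screen, cut at about 22% in these data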
Hits are given with their value; . = inactive; / = no result given. The list is not random: actives were taken first. Their share in the collection is about 2.6%.

SMILES	SIAE inh	TCR-CD3 inh	PRMT1 inh	ABHD4 inh	HTRA1 inh	PRMT1 confirm
CC(=O)NS(=O)(=O)c1ccc(NC(=O)/C=C/c2ccco2)cc1	.	.	37	.	.	24
COc1ccccc1CN(Cc1cc2c(C)ccc(C)c2[nH]c1=O)Cc1nnnn1Cc1ccco1	.	.	36.6	.	.	.
O=C(CN1CC[n+]2c(-c3cccs3)csc21)c1ccc(-c2ccccc2)cc1	.	.	32	.	.	40
COc1ccc(CN2CCNC(=O)C2CC(=O)NCCCC2CCCC2)c(C)c1C (stereo unspecified)	.	.	.	.	.	/
COc1ccc(NC(=O)N(C)C[C@@H]2OCc3cnnn3CCCC(=O)N([C@@H](C)CO)C[C@@H]2C)cc1	.	.	.	.	/	/
CCCN=Cc1sc2ccc(OCC)cc2c1O	.	.	88	.	.	29
CCC(C)(C)NC(=O)c1cc(S(=O)(=O)N2CCc3ccccc32)cn1C	.	.	26.3	.	.	.
CCOC(=O)c1c(-c2ccc(C)o2)csc1NC(=O)CN1CCC(C(N)=O)CC1	.	.	.	.	.	/
O=C(CCCCn1cnc2c(=S)nc[nH]c21)Nc1ccc(C(=O)O)cc1	.	.	30	.	.	.
COCCCNC(=S)N/N=C/c1ccc(OC)cc1	.	.	29.2	.	/	.
CCOC(=O)c1c(C)[nH]c(C)c1C(=O)COC(=O)C1CC(=O)N(CCc2ccccc2)C1 (stereo unspecified)	.	.	.	.	.	/
COc1cccc(NC(=O)c2nc(S(C)(=O)=O)ncc2Cl)c1	.	.	40	.	.	.
CCOc1cc(CNn2cn[nH]c2=S)cc(Cl)c1OCc1ccccc1F	.	.	32	.	.	.
CC/C(=C/c1sc2ccc(C)cc2[n+]1CCCS(=O)(=O)[O-])SC	.	.	39	.	/	23
Cc1ccc(SCC2=NN(c3nc(C)cc(C)n3)C(=O)C2)cc1	.	.	.	.	.	/
Cc1nn(C)c(Sc2ccccc2N)c1[N+](=O)[O-]	.	.	71	.	.	52
CCN(C(=O)COC(=O)Cc1coc2cc(C)ccc12)c1c(N)n(Cc2ccccc2)c(=O)[nH]c1=O	.	.	.	.	.	/
O=C(N/C(=C\c1ccco1)C(=O)N1CCOCC1)c1ccccc1Cl	.	.	29.4	.	.	.
COc1ccc(C(=O)NNc2ccccc2)cc1	.	.	.	.	.	/
CCN1C(=O)[C@H]2[C@@H](c3ccc(-c4ccc(F)cc4)c(OC)c3)N[C@@](CC(C)C)(C(=O)OC)[C@H]2C1=O	.	.	.	.	/	/
CCCCn1c(CCC(=O)O)nc2cc(S(=O)(=O)N3CCCC3)ccc21	.	.	.	.	.	/
Cc1sc2nc(Cc3ccccc3)[nH]c(=O)c2c1-c1ccccc1	.	.	.	.	.	/
O=C(O)/C(=C/c1ccc(Cl)c([N+](=O)[O-])c1)c1ccc(S(=O)(=O)N2CCCCC2)s1	.	.	39	.	.	.
CC(=O)Nc1ccc(SC[C@H](CC(C)C)N2CCN(CCc3ccccc3)CCC2=O)cc1	.	.	40	.	.	40
Cc1cccc(C(=O)N[C@H](C(=O)NCCc2ccc(S(N)(=O)=O)cc2)C(C)C)c1	.	.	.	.	.	/
SMILES	SIAE inh	TCR-CD3 inh	PRMT1 inh	ABHD4 inh	HTRA1 inh	PRMT1 confirm
O=C(O)CN1C(=O)C2C3CC(C2C1=O)C1C(c2ccccc2)c2sc(=O)[nH]c2SC31 (stereo unspecified)	.	.	28.9	.	.	28.6
O=C(/C=C/c1ccco1)NCC1COc2ccccc2O1 (stereo unspecified)	.	.	33	.	.	.
COc1ccc(OC)c(C2CC(=O)N3CN(c4ccccc4F)CSC3=C2C#N)c1 (stereo unspecified)	.	.	32.7	.	.	21.6
CCc1ccccc1NC(=O)C1C2C=CC(O2)C1C(=O)O (stereo unspecified)	.	.	.	.	.	/
Cn1nnnc1SCC1=C(C(=O)O)N2C(=O)C(NC(=O)C3CC3c3ccccc3)C2SC1 (stereo unspecified)	.	.	27.9	.	.	.
Oc1ccc(C(=S)N2CCN(c3cccc(Cl)c3)CC2)cc1	.	.	29.4	.	.	.
CCOC(=O)CNC(=O)CSc1nc(-c2ccccc2)ns1	.	.	43.1	.	.	.
COc1cccc(NC(=O)C2CC(=O)n3cnnc3S2)c1 (stereo unspecified)	.	.	79	.	.	61
CC(OC(=O)CCC1CCCCC1)C(=O)Nc1ccc(S(N)(=O)=O)cc1 (stereo unspecified)	.	.	.	.	.	/
CC(C)c1ccccc1NC(=O)CCc1nc2ccccc2s1	.	.	32.4	.	.	.
O=c1[nH]c2c(s1)C(c1ccco1)C1C3CCC(C3)C1S2 (stereo unspecified)	.	.	39	.	.	.
